Reference: ChEMBL document CHEMBL1148831, “1,3-disubstituted ureas functionalized with ether groups are potent inhibitors of the soluble epoxide hydrolase with improved pharmacokinetic properties” (J Med Chem, 2007)

Tests used:
[1] = Stability in human liver microsomes at 100 uM after 1 hr; type: ADME, Microsome; conditions: read-out: Stability
[2] = Elimination half life in rat at 5 mg/kg, po; type: ADME, organism-based; set-up: dose 5 mg/kg, route oral; conditions: in vivo
Outline: (§1)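 Rodents dosed by oral gavage at 5 mg/kg in oleic oil solution (0.1 mL mice, 1 mL rats). Whole blood (10 μL) sampled at 0, 0.5, 1, 2, 4, 6, 8 and 24 h and analysed by LC/MS/MS. Elimination t1/2 (min) from noncompartmental fit of concentration-time data, averaged over at least three animals.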

[3] = Elimination half life in dog at 0.3 mg/kg, po; type: ADME, organism-based, Canis lupus familiaris; set-up: dose 0.3 mg/kg, route oral; conditions: in vivo
Outline: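 Oral gavage at 0.3 mg/kg in 3 ml tristerate at body temperature. Plasma assayed by LC/MS/MS. t1/2 from noncompartmental fit, minutes, at least three animals.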

[4] = Partition coefficient, log P of the compound; type: physicochemical; conditions: octanol/water
[5] = Stability in human liver S9 fraction at 100 uM after 1 hr; type: ADME, subcellular; conditions: read-out: Stability
Outline: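 Human liver microsomes (0.125 mg protein) or S9 (0.056 mg) in 0.1 M sodium phosphate pH 7.4, preincubated 5 min at 37°C. Compound added from 100 μM stock (final 1.0 μM). Started with NADPH-generating system (NADP, glucose 6-phosphate, G6PDH, MgCl₂), shaken 60 min at 37°C, stopped with cold ethanol with internal standard. Percent remaining vs 0-min ethanol-quenched control.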

[6] = Elimination half life in mouse at 5 mg/kg, po; type: ADME, organism-based; set-up: dose 5 mg/kg, route oral; conditions: in vivo; outline: as §1

| Compound | remaining at 1 h, 100 µM [1] [%] | half-life [2] [h] | half-life [3] [h] | logP [4] | remaining at 1 h, 100 µM [5] [%] | half-life [6] [h] |
| --- | --- | --- | --- | --- | --- | --- |
| CCCOCCCCOCCCCCNC(=O)NC12CC3CC(CC(C3)C1)C2 | 7.5 |  |  |  |  |  |
| CCOCCOCCOCCCCCNC(=O)NC12CC3CC(CC(C3)C1)C2 | 30 | 0.65 | 3 | 3.6 | 11 |  |
| CS(=O)(=O)NCCOCCOCCCCCNC(=O)NC12CC3CC(CC(C3)C1)C2 | 42 |  |  |  | 12 |  |
| CS(=O)(=O)NCCCCCOCCCCCNC(=O)NC12CC3CC(CC(C3)C1)C2 | 59 |  |  |  |  |  |
| CCOCCOCCOc1ccc(NC(=O)NC23CC4CC(CC(C4)C2)C3)cc1 |  | 9.67 | 5.33 | 3.9 | 70 |  |
| CCOCCOCCOC1CCC(NC(=O)NC23CC4CC(CC(C4)C2)C3)CC1 (stereo unspecified) | 91 | 2.5 | 1.5 | 2.9 | 79 | 2.67 |
| CCCC(C)COCCCCCNC(=O)NC12CC3CC(CC(C3)C1)C2 (stereo unspecified) | 12 |  |  |  |  |  |
| COCCOCCOCCOCCCCCNC(=O)NC12CC3CC(CC(C3)C1)C2 | 54 |  |  |  | 14 |  |
| CCCCC(C)OCCCCCNC(=O)NC12CC3CC(CC(C3)C1)C2 (stereo unspecified) | 12 |  |  |  |  |  |
| CCOCCOCCOCCCCCNC(=O)CC12CC3CC(CC(C3)C1)C2 | 5 |  |  |  |  |  |
| O=C(NCCCCCOCCCN1CCOCC1)NC12CC3CC(CC(C3)C1)C2 | 89 | 3.33 | 1.5 | 2.4 | 34 | 0.25 |
| CCCOCCCOCCCCCNC(=O)NC12CC3CC(CC(C3)C1)C2 | 6.8 |  |  |  |  |  |
| O=C(Nc1ccc(OCCCN2CCOCC2)cc1)NC12CC3CC(CC(C3)C1)C2 | 93 |  | 2.17 | 2.9 | 97 |  |
| CCc1ccc(OCCOCCOCCCCCNC(=O)NC23CC4CC(CC(C4)C2)C3)cc1 | 21 |  |  |  |  |  |
| CCCCOCCCCCNC(=O)NC12CC3CC(CC(C3)C1)C2 | 25 |  | 2.17 | 5 |  |  |
| CCOCCOCCOc1cccc(NC(=O)NC23CC4CC(CC(C4)C2)C3)c1 | 56 |  |  |  | 9 |  |
| CCOCCOCCOCCCCCCC(=O)NC12CC3CC(CC(C3)C1)C2 | 32 |  |  |  | 5 |  |
| O=C(NCCCCCOCCOCCOCC(F)(F)F)NC12CC3CC(CC(C3)C1)C2 | 39 |  |  |  | 1.1 |  |
| CCCCCOC1CCC(NC(=O)NC23CC4CC(CC(C4)C2)C3)CC1 (stereo unspecified) | 22 | 2 | 2 | > 5 |  | 2.83 |
| O=C(NC1CCC(OCCCN2CCOCC2)CC1)NC12CC3CC(CC(C3)C1)C2 (stereo unspecified) | 92 | 1.83 | 2.17 | 2.2 | 81 | 1.33 |
